According to ChEMBL document CHEMBL4304816, “A Novel Biphenyl-based Chemotype of Retinoid X Receptor Ligands Enables Subtype and Heterodimer Preferences” (ACS Med Chem Lett, 2019):
The source made the active and inactive calls. The calls are words filed in the database; no cut-off is given here.

Columns and labels:
Format in all cases: cell-based
[1] = target: T1, Retinoic acid receptor beta (Homo sapiens) (UniProt P10826); experiment: Agonist activity at Gal4-LBD fused RARbeta (unknown origin) expressed in HEK293T cells at 20 uM after 14 to 16 hrs by dual-Glo luciferase assay
T1 sequence (whole entry): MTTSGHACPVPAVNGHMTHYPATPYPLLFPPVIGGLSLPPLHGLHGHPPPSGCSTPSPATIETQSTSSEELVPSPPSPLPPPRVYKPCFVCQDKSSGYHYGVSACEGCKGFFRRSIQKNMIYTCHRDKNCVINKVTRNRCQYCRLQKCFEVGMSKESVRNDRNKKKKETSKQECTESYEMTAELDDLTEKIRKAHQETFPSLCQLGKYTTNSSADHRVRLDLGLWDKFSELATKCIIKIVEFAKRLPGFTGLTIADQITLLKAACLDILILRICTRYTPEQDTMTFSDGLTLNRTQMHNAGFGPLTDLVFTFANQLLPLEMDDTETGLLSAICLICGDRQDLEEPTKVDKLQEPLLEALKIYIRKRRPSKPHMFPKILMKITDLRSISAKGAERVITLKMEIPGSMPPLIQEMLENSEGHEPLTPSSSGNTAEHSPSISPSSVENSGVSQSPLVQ
Outline: (§1)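 Gal4-hybrid reporter gene selectivity panel of related nuclear receptors (PPARα/β/γ, RARα/β/γ) in HEK293T cells. Activity is read as mean fold activation versus 0.1% DMSO vehicle, n ≥ 2.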

[2] = target: T2, Retinoic acid receptor alpha (Homo sapiens) (UniProt P10276); experiment: Agonist activity at Gal4-LBD fused RARalpha (unknown origin) expressed in HEK293T cells at 20 uM after 14 to 16 hrs by dual-Glo luciferase assay; outline: as §1
T2 sequence (whole entry): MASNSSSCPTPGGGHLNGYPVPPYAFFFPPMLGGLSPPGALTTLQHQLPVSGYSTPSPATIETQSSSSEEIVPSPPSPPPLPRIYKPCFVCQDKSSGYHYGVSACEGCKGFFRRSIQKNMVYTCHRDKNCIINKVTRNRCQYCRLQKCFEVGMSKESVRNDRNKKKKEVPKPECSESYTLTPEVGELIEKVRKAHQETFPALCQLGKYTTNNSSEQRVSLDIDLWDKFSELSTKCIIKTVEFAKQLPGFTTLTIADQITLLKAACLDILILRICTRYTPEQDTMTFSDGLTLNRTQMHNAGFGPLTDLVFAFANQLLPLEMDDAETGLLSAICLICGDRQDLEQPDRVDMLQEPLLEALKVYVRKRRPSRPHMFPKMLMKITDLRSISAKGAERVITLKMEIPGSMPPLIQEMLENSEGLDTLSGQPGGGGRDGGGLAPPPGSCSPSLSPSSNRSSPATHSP

[3] = Agonist activity at full-length human RXR/LXR expressed in HEK293T cells at 10 uM after 14 to 16 hrs by dual-glo luciferase reporter gene assay relative to untreated control; conditions: HEK-293T, read-out: Activity
Outline: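 RXR:LXR or RXR:PPARγ heterodimer reporter assay with test compound alone. Activation expressed relative to 0.1% DMSO vehicle. Three independent experiments, each in duplicate; mean reported.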

[4] = target: T3, Peroxisome proliferator-activated receptor delta (Homo sapiens) (UniProt Q03181); experiment: Agonist activity at Gal4-LBD fused PPARbeta (unknown origin) expressed in HEK293T cells at 10 uM after 14 to 16 hrs by dual-Glo luciferase assay; outline: as §1
T3 sequence (whole entry): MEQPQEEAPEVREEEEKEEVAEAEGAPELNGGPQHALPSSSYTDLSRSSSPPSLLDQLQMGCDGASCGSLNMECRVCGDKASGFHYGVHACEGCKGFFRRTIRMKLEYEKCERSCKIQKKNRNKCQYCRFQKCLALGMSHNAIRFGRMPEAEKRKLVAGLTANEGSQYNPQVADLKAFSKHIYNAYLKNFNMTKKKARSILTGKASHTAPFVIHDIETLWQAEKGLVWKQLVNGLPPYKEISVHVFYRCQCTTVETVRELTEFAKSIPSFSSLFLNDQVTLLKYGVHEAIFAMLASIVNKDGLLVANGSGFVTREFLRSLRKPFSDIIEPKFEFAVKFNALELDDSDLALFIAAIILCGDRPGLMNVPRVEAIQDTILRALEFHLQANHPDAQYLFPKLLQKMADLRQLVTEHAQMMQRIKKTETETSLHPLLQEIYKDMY

[5] = target: T4, Retinoic acid receptor RXR-gamma (Homo sapiens, UniProt P48443); experiment: Agonist activity at Gal4-LBD fused RXRgamma (unknown origin) expressed in HEK293T cells after 14 to 16 hrs by dual-Glo luciferase assay
T4 sequence (P48443 whole entry): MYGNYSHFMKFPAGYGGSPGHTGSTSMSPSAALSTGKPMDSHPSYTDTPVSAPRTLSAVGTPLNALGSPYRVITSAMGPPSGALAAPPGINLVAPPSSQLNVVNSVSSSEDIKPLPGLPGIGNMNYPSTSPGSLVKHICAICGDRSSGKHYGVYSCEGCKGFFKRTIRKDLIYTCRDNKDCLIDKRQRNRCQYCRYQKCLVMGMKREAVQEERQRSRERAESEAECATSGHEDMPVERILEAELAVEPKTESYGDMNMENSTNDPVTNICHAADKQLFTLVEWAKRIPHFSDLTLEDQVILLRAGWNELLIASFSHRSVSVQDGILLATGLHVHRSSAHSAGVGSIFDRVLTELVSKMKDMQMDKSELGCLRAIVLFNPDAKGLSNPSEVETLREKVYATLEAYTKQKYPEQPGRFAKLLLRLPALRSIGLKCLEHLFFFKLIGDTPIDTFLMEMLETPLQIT
Outline: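 Gal4-hybrid RXRα/β/γ reporter gene assays in HEK293T cells. Fold activation is the maximal fold activation versus 0.1% DMSO.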

[6] = target: T5, Retinoic acid receptor gamma (Homo sapiens) (UniProt P13631); experiment: Agonist activity at Gal4-LBD fused RARgamma (unknown origin) expressed in HEK293T cells after at 10 uM 14 to 16 hrs by dual-Glo luciferase assay; outline: as §1
T5 sequence (whole entry): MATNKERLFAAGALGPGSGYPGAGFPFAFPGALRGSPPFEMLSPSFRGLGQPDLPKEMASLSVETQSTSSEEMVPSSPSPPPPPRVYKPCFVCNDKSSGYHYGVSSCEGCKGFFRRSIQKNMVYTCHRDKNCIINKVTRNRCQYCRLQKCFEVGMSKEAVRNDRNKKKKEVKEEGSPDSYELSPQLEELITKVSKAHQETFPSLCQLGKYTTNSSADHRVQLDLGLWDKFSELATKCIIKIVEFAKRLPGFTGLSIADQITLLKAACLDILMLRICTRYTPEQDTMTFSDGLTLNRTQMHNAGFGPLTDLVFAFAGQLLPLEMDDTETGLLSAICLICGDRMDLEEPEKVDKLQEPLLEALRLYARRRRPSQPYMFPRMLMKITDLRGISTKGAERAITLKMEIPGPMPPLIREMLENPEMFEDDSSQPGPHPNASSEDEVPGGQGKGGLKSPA

[7] = target: T2, Retinoic acid receptor alpha (Homo sapiens); experiment: Agonist activity at Gal4-LBD fused RARalpha (unknown origin) expressed in HEK293T cells at 10 uM after 14 to 16 hrs by dual-Glo luciferase assay; outline: as §1

With Cc1cc(-c2ccc(C(=O)O)cc2)cc(C(C)(C)C)c1 the Activity [1] was “Active” and the Activity [2] was “Active”.

In the case of Cc1cc(-c2cc(C(F)(F)F)cc(C(F)(F)F)c2)ccc1CC(=O)O, the activity at 10 µM [3] is reported as 63%, the Activity [4] is reported as “Active” and the EC50 [5] is reported as 1000 nM. For the same compound, the Activity [6] was “Active” and the Activity [7] was “Active”.

With Cc1cc(-c2cc(C(C)(C)C)cc(C(C)(C)C)c2)ccc1C(=O)O the Activity [4] was “Active”, the Activity [6] was “Active” and the Activity [7] was “Active”.
